The source made the active and inactive calls. The calls are words filed in the database; no cut-off is given here.
What was measured:
[1] = Cytotoxicity against human Mino cells assessed as reduction in cell viability after 72 hrs by MTT assay; format: functional, cell-based
Method in brief: (§1)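 Cells seeded in triplicate at 3 × 10³ cells/well: 293_CHI3L1, U373 and C6 in DMEM; UPN1 in alpha-MEM; Granta, JeKo and Mino in RPMI. Compounds added by serial dilution at final 0.01, 0.1, 1, 10 and 100 µM for 72 h. MTT read-out gives viable cells as % of DMSO vehicle control. IC50 is the concentration giving 50% cell death versus control.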

[2] = Cytotoxicity against human U373 cells assessed as reduction in cell viability after 72 hrs by MTT assay; format: functional, cell-based, U-373MG ATCC; settings: U373 MG; method in brief: as §1
[3] = biological target: T1, Mitogen-activated protein kinase; ERK1/ERK2 (Homo sapiens) (UniProt P27361+P28482); assay: Inhibition of ERK1/2 phosphorylation in human HEK293 cells overexpressing CHI3L1 gene after 24 hrs by Western blot analysis; format: cell-based
Method in brief: (§2)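 293_CHI3L1 or U373 cells seeded in triplicate at 10⁵ cells/well in DMEM/10% FBS and grown to near-confluence. Serum-starved 24 h; U373 then stimulated with 10% FBS. Treated with compound 24 h. Lysates run on 10% SDS–PAGE and blotted for phospho-ERK1/2 or phospho-AKT1 (4 °C overnight), ECL detection. Membranes stripped and reprobed for β-actin.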

[4] = biological target: RAC-alpha serine/threonine-protein kinase (Homo sapiens) (UniProt P31749); assay: Inhibition of AKT1 phosphorylation in human HEK293 cells overexpressing CHI3L1 gene after 24 hrs by Western blot analysis; format: cell-based; method in brief: as §2
[5] = biological target: RAC-alpha serine/threonine-protein kinase (Homo sapiens) (UniProt P31749); assay: Inhibition of AKT1 phosphorylation in human U373 cells overexpressing CHI3L1 gene after 24 hrs by Western blot analysis; format: cell-based; settings: U-373MG ATCC; method in brief: as §2
HEK293 [6] = assay: Cytotoxicity against HEK293 cells overexpressing CHI3L1 gene assessed as reduction in cell viability after 72 hrs by MTT assay; format: functional, cell-based; settings: Homo sapiens, HEK293, 72 h; method in brief: as §1
[7] = Cytotoxicity against human Jeko cells assessed as reduction in cell viability after 72 hrs by MTT assay; format: functional, cell-based; settings: JeKo-1, 72 h; method in brief: as §1
C6 [8] = assay: Cytotoxicity against rat C6 cells assessed as reduction in cell viability after 72 hrs by MTT assay; format: functional, cell-based; settings: C6, 72 h; method in brief: as §1
Granta [9] = assay: Cytotoxicity against human Granta cells assessed as reduction in cell viability after 72 hrs by MTT assay; format: functional, cell-based; method in brief: as §1
[10] = biological target: T1, Mitogen-activated protein kinase; ERK1/ERK2 (Homo sapiens); assay: Inhibition of ERK1/2 phosphorylation in human U373 cells overexpressing CHI3L1 gene after 24 hrs by Western blot analysis; format: cell-based; settings: U-373MG ATCC; method in brief: as §2
[11] = Cytotoxicity against human UPN1 cells assessed as reduction in cell viability after 72 hrs by MTT assay; format: functional, cell-based; settings: UPN1, 72 h; method in brief: as §1
Granta [12] = assay: Cytotoxicity against human Granta cells assessed as reduction in cell viability at 100 uM after 72 hrs by MTT assay; format: functional, cell-based; method in brief: as §1
[13] = Cytotoxicity against human Jeko cells assessed as viable cells at 100 uM after 72 hrs by MTT assay; format: functional; settings: JeKo-1, 72 h, read-out: Activity; method in brief: as §1
[14] = Cytotoxicity against human UPN1 cells assessed as viable cells at 100 uM after 72 hrs by MTT assay; format: functional; settings: UPN1, 72 h, read-out: Activity; method in brief: as §1
Mino = assay: Cytotoxicity against human Mino cells assessed as reduction in cell viability at 100 uM after 72 hrs by MTT assay; format: functional, cell-based; method in brief: as §1
[15] = biological target: RAC-alpha serine/threonine-protein kinase (Homo sapiens) (UniProt P31749); assay: Inhibition of AKT1 phosphorylation in human HEK293 cells overexpressing CHI3L1 gene at 50 uM after 24 hrs by Western blot analysis; format: cell-based; method in brief: as §2
[16] = biological target: T1, Mitogen-activated protein kinase; ERK1/ERK2 (Homo sapiens); assay: Inhibition of ERK1/2 phosphorylation in human HEK293 cells overexpressing CHI3L1 gene at 10 uM after 24 hrs by Western blot analysis; format: cell-based; method in brief: as §2
C6 [17] = assay: Cytotoxicity against rat C6 cells assessed as reduction in cell viability at 1 uM after 72 hrs by MTT assay in presence of temozolomide; format: functional
Method in brief: (§3)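 U373 or C6 glioma cells seeded in triplicate at 3 × 10³ cells/well in DMEM. Exposed 72 h to temozolomide at final 10, 100, 250, 500 and 1000, alone or combined with 1 µM bradykinin antagonist. MTT read-out gives viability as % of vehicle control. Mean of two experiments run in triplicate.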

[18] = biological target: RAC-alpha serine/threonine-protein kinase (Homo sapiens) (UniProt P31749); assay: Inhibition of AKT1 phosphorylation in human U373 cells at 10 uM after 24 hrs by Western blot analysis; format: cell-based; settings: U-373MG ATCC; method in brief: as §2
[19] = Cytotoxicity against human Small cell lung cancer cells assessed as reduction in cell viability after 72 hrs by MTT assay; format: functional, cell-based; settings: Cancer cell lines
[20] = biological target: T1, Mitogen-activated protein kinase; ERK1/ERK2 (Homo sapiens); assay: Inhibition of ERK1/2 phosphorylation in human HEK293 cells overexpressing CHI3L1 gene at 50 uM after 24 hrs by Western blot analysis; format: cell-based; method in brief: as §2
[21] = biological target: RAC-alpha serine/threonine-protein kinase (Homo sapiens) (UniProt P31749); assay: Inhibition of AKT1 phosphorylation in human HEK293 cells overexpressing CHI3L1 gene at 10 uM after 24 hrs by Western blot analysis; format: cell-based; method in brief: as §2
[22] = biological target: T1, Mitogen-activated protein kinase; ERK1/ERK2 (Homo sapiens); assay: Inhibition of ERK1/2 phosphorylation in human U373 cells at 50 uM after 24 hrs by Western blot analysis; format: cell-based; settings: U-373MG ATCC; method in brief: as §2
HEK293 [23] = assay: Cytotoxicity against HEK293 cells overexpressing CHI3L1 gene assessed as reduction in cell viability at 50 uM after 72 hrs by MTT assay; format: functional, cell-based; settings: Homo sapiens
[24] = (§4) Cytotoxicity against human U373 cells assessed as reduction in cell viability at 1 uM after 72 hrs by MTT assay in presence of temozolomide; format: functional, U-373MG ATCC; method in brief: as §3
[25] = Antitumor activity against human Small cell lung cancer cells xenografted in mouse assessed as tumor growth inhibition; format: functional, Cancer cell lines
U-373MG ATCC = assay: as §4; format: functional; method in brief: as §3

T1 sequence (P27361 whole entry, looked up): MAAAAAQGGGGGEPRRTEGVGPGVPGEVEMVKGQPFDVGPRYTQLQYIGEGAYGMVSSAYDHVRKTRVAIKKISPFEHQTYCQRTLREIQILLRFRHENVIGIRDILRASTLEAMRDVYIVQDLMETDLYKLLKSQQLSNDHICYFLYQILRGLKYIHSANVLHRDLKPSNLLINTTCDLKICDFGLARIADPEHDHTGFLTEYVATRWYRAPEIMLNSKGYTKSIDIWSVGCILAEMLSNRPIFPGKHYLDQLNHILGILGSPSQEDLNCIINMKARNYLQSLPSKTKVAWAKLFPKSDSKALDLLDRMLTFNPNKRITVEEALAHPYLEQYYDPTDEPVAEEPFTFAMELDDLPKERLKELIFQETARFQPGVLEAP
T1 sequence (P28482 whole entry, looked up): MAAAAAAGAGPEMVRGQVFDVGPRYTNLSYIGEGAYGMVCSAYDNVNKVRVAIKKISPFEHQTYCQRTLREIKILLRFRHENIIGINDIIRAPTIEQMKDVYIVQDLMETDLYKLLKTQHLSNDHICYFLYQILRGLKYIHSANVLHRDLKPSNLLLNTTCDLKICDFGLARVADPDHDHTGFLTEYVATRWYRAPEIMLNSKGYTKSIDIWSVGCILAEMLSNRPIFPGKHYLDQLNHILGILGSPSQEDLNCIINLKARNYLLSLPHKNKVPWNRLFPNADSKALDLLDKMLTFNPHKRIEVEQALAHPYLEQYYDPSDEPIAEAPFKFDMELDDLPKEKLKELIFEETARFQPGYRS
RAC-alpha serine/threonine-protein kinase (Homo sapiens), sequence (P31749 whole entry): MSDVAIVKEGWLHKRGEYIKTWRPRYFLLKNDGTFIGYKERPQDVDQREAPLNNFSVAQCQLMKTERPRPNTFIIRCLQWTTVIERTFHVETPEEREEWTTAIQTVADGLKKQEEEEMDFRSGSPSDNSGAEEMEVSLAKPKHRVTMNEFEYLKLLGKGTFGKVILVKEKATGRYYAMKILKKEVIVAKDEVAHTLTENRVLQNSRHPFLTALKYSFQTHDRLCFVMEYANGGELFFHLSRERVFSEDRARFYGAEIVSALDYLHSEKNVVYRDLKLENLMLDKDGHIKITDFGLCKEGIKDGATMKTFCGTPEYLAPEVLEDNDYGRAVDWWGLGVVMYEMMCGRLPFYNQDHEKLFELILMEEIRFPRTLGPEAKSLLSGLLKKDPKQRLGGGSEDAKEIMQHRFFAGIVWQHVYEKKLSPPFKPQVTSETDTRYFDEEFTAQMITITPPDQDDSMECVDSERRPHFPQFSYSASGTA

## O=C1N=C(N2N=C(c3ccc(Br)cc3)CC2c2ccc(Cl)cc2)S/C1=C1\C(=O)Nc2ccccc21 (configuration not stated)
[1]
  IC50: 10 µM

## N=C(N)NCCC[C@H](NC(=O)C1CC2CCCCC2N1C(=O)[C@H](NC(=O)[C@H](CO)NC(=O)[C@@H](NC(=O)CNC(=O)[C@@H]1C[C@@H](O)CN1C(=O)[C@@H]1CCCN1C(=O)[C@H](CCCNC(=N)N)NC(=O)[C@@H](CCCNC(=N)N)NC(=O)/C=C/c1c(F)c(F)c(F)c(F)c1F)C1Cc2ccccc2C1)C1Cc2ccccc2C1)C(=O)O (some centres not stated)
[2]
  IC50: > 100 µM
[3]
  inhibition: inactive
[4]
  inhibition: inactive
[5]
  inhibition: inactive
HEK293 [6]
  IC50: 67.9 µM
[7]
  IC50: 50.5 µM
C6 [8]
  IC50: 37 µM
Granta [9]
  IC50: > 100 µM
[10]
  inhibition: inactive
[11]
  IC50: > 100 µM

## O=C1N=C(N2N=C(c3ccc(Cl)cc3)CC2c2ccc(Cl)cc2)S/C1=C1\C(=O)Nc2ccc(Br)cc21 (configuration not stated)
[1]
  IC50: 0.73 µM

## O=C1N=C(N2N=C(c3ccc(Cl)cc3)CC2c2ccc(Cl)cc2)S/C1=C1\C(=O)Nc2ccc(Cl)cc21 (configuration not stated)
C6 [8]
  IC50: 1.22 µM
[1]
  IC50: 80.7 µM

## COc1ccc(-c2nnc(NC(=O)CN3C(=O)S/C(=C\c4ccc(N(C)C)cc4)C3=O)o2)cc1
[7]
  IC50: > 100 µM
Granta [9]
  IC50: > 100 µM
[11]
  IC50: > 100 µM

## O=C1N=C(Nc2ccc(O)cc2)S/C1=C\c1ccc(Cl)cc1
[7]
  IC50: > 100 µM
Granta [9]
  IC50: > 100 µM
[1]
  IC50: 61.2 µM
[11]
  IC50: > 100 µM

## COc1ccc(NC(=O)COc2ccc(Cl)cc2/C=C2\SC(=S)N(Nc3nc4ccccc4s3)C2=O)cc1
[1]
  IC50: 55.3 µM

## O=C1N=C(N2N=C(c3ccc(Br)cc3)CC2c2ccc(Cl)cc2)S/C1=C1\C(=O)Nc2ccc(Br)cc21 (configuration not stated)
[1]
  IC50: 0.27 µM

## CN(C)c1ccc(C2CC(c3ccc(Cl)cc3)=NN2C2=NC(=O)/C(=C3/C(=O)Nc4ccc(Br)cc43)S2)cc1 (configuration not stated)
[1]
  IC50: 0.16 µM

## O=C1N=C(N2N=C(c3ccccc3)CC2c2ccc(Cl)cc2)S/C1=C1\C(=O)Nc2ccccc21 (configuration not stated)
[7]
  IC50: > 100 µM
Granta [9]
  IC50: > 100 µM
[11]
  IC50: > 100 µM

## O=C1N=C(N2N=C(c3ccc(Cl)cc3)CC2c2ccc(Cl)cc2)S/C1=C1\C(=O)Nc2ccccc21 (configuration not stated)
Granta [12]
  Activity: inactive
[13]
  viability at 100 µM: 60%
[1]
  IC50: 68.2 µM
[14]
  viability at 100 µM: 60%
Mino
  Activity: inactive

## O=C1N=C(N2N=C(c3ccc(Br)cc3)CC2c2ccc(Cl)cc2)S/C1=C1\C(=O)Nc2ccc(Cl)cc21 (configuration not stated)
[1]
  IC50: 7.4 µM

## CC1(C)CC(NC(=O)[C@H](Cc2ccc(OCc3c(Cl)cccc3Cl)cc2)NC(=O)/C=C/c2c(F)c(F)c(F)c(F)c2F)CC(C)(C)N1
[2]
  IC50: 3.3 µM
[3]
  inhibition: Dose-dependent effect
[15]
  inhibition: Active
[16]
  inhibition: Active
[4]
  inhibition: Dose-dependent effect
[5]
  inhibition: Dose-dependent effect
C6 [17]
  Activity: 80%
[18]
  inhibition: Active
HEK293 [6]
  IC50: 3.8 µM
[7]
  IC50: 49.3 µM
[19]
  IC50: 1800 nM
[20]
  inhibition: Active
[21]
  inhibition: Active
C6 [8]
  IC50: 4 µM
[22]
  inhibition: inactive
Granta [9]
  IC50: 63.3 µM
HEK293 [23]
  inhibition: Active
[10]
  inhibition: Dose-dependent effect
[24]
  Activity: 80%
[11]
  IC50: > 100 µM
[25]
  TGI: 91%

## CC1(C)CC(NC(=O)[C@H](Cc2ccc(OCc3c(Cl)cccc3Cl)cc2)NC(=O)OCC2c3ccccc3-c3ccccc32)CC(C)(C)N1
[2]
  IC50: 20 µM
C6 [17]
  Activity: inactive
HEK293 [6]
  IC50: 25.8 µM
[7]
  IC50: 52.3 µM
C6 [8]
  IC50: 15 µM
Granta [9]
  IC50: 41.2 µM
U-373MG ATCC
  Activity: inactive
[11]
  IC50: > 100 µM

Reference: ChEMBL document CHEMBL3351641, “Bradykinin antagonists and thiazolidinone derivatives as new potential anti-cancer compounds” (Bioorg Med Chem, 2014)
